High-throughput results (PubChem BioAssay)
An excerpt weighted towards active compounds, which were near 4.3% of everything screened.
Yeast superoxide – yeast age-related superoxide inhibition as caloric restriction mimetic; S. cerevisiae aged cells, superoxide DHE fluorescence; stronger effect = lower value; superoxide response (% of plate mean), % at 10 µM; 0.18% of 330,000 active; AID 2690;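 active = superoxide response under a set limit, about three screen SD below normal, cut at about 65% in these data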;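 also: yeast aged for seven days with compound at 30 °C before DHE staining; 100% = average MFI of all compound-treated wells on the plate with controls excluded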
SR-BI uptake up – SR-BI HDL lipid transfer activation. activation, % at 12.5 µM. CHO ldlA[mSR-BI] cells, DiI-HDL uptake fluorescence, 3 h; 100 = double the neutral-control signal. 0.096% of 320,000 active. AID 504775;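 active = mean replicate activation of at least 60% and every replicate at or above 60%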;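 also: 0% = median plate neutral-control signal and 100% = twice that signal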
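Assay system: CHO ldlA[mSR-BI] cells, LDL receptor-null, SR-BI overexpressing; medium: Ham's F12 with 0.5% BSA, HEPES 25 mM, pH 7.4; also added: DiI-HDL 10 µg/mL; timing: 3 h uptake period with compound, 37 °C; signal: DiI fluorescence, bottom read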
AHR activator – human AHR activation | activation, % at 5 µM | AID 2796 | P35869 | 2.5% of 320,000 active | AHR-responsive luciferase reporter cells, luminescence; in the data active = activation above about 47%;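 also: 0% = vehicle wells and 100% = reference agonist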
Hep lipid drop – modulators of hepatic lipid droplet formation; AML12 mouse hepatocytes, oleate lipid droplets, BODIPY imaging; inhibition, % at 6.5 µM; 0.4% of 240,000 active;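 active = lipid droplet intensity inhibited by at least 50%, with more than 500 cells counted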
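Material: mouse AML12 hepatocyte cell line, fixed after treatment; Timing: compound with oleate, overnight; Technique: high-content imaging of BODIPY-stained droplets and DAPI nuclei; Probe or stimulus: oleate, 100 µM final; Dosing: compound at 6.5 µM only.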
SMARCA2 act – activators of SMARCA2 function. MG213 cells, MMTV-luciferase reporter, dexamethasone, overnight. activation, % at 9.1 µM. 1% of 370,000 active. AID 652017; in the data active = activation above about 7.8%;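 also: 0% = vehicle wells and 100% = reference activator wells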
SR-BI HDL uptake – mouse SR-BI HDL lipid transfer inhibition; Q61009; ldlA[mSR-BI] CHO cells, DiI-HDL uptake fluorescence, 3 h; inhibition, % at 12.5 µM; 0.96% of 320,000 active;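 active = mean replicate inhibition of at least 70% and a set share of replicates each scoring 70 or more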;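 also: 0% = median of neutral control wells and 100% = median of positive control wells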
Target sequence (Q61009 whole entry, looked up): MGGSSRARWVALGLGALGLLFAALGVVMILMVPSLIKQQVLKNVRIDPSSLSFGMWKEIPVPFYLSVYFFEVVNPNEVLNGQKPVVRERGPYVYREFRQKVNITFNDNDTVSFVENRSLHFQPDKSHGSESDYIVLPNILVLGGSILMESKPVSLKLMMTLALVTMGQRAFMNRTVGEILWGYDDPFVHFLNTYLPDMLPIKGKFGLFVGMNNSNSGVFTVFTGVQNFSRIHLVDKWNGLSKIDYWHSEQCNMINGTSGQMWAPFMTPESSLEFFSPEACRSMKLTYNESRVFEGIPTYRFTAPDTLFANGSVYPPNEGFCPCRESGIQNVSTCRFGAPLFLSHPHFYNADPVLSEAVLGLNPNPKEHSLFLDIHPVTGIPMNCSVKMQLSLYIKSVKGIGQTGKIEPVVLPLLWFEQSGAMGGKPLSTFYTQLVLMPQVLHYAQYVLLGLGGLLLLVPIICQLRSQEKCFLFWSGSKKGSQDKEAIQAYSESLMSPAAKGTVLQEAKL
SMARCA2 conf – confirmation of SMARCA2 (BRM) function activators. shares compounds with SMARCA2 act. MG213 cells, MMTV-luciferase with dexamethasone, luminescence, overnight; MG213 cells expressing E1A, Rb sequestered; DMSO wells 0%, reference activator 100%. activation, % at 9.1 µM. 30% of 3,500 active. AID 652260;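 active = activation above its plate's cutoff, the mean activation of tested wells plus 3 SD, cut at about 7.9% in these data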
VP16 Luc act – counter-screen for SMARCA2 activators: GAL4-VP16 luciferase reporter activation | activation, % at 9.1 µM | shares compounds with SMARCA2 act | HEK293 GAL4-VP16 pG5luc reporter, luciferase luminescence; scaled: DMSO wells 0%, SAHA wells 100% | 41% of 3,500 active;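 active = activation above the solvent-only control well mean plus 3 SD, averaged across control plates, cut at about 5.2% in these data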
Numbers without * were called inactive; ? = inconclusive; . = not tested or not shown.

SMILES | Yeast superoxide | SR-BI uptake up | AHR activator | Hep lipid drop | SMARCA2 act | SR-BI HDL uptake | SMARCA2 conf | VP16 Luc act
COc1cccc2c1CCc1c-2nc2ccccc2c1C(=O)O | 129 | 12 | 14 | -2 | 11* | -12 | 8.2* | 5.9*
OCC1OC(n2cnc3c(NCCc4ccccc4)ncnc32)C(O)C1O (stereo unspecified) | 113 | 6 | 16 | . | 11* | -6 | 5 | 7.8*
Cc1nnsc1C(=O)NNc1ccc(C(C)(C)C)cc1 | 90 | 7 | 18 | 2 | 2 | -7 | . | .
C#CCN1CC(N(C)CCOC(=O)c2cc(C)cc(C)c2)CS1(=O)=O (stereo unspecified) | . | . | . | . | -4 | . | . | .
O=C(OCc1cn(Cc2ccc(C(F)(F)F)cc2)nn1)N1CCCC1 | . | . | . | . | -2 | . | . | .
CCc1c(C(=O)Nc2ccc(OC)c(Cl)c2)[nH]c(C)c1C(C)=O | 97 | -62 | 18 | . | -5 | 62 | . | .
CN1CCc2c(sc3c2C(=O)NC(c2cccc(OC(=O)c4cccs4)c2)N3)C1 (stereo unspecified) | 126 | 22 | 29 | 19 | 14* | -22 | 2 | 11*
O=C(CN1CCN(Cc2ccccc2)CC1)N/N=C\c1ccccc1[N+](=O)[O-] | . | . | . | . | 3 | . | . | .
O=C1c2cccc3cc([N+](=O)[O-])cc(c23)C(=O)N1CCN1CCCC1 | . | 5 | . | ? | 64* | -5 | -2 | 6.5*
O=C(NC1=NCCS1)c1ccc(Cl)c(S(=O)(=O)N2CCCCCC2)c1 | 94 | -9 | 9 | -2 | -1 | 9 | . | .
c1ccc(-c2csc(Nc3ccc4c(c3)OCO4)n2)cc1 | . | . | . | . | 11* | . | 3 | 9.3*
COc1ccc(-c2csc(NCc3ccco3)n2)cc1 | 108 | -14 | 7 | . | 9.2* | 14 | 9.5* | 13*
O=C(Nc1ccccc1Cl)c1ccn[nH]1 | 94 | 4 | -2 | . | 8.2* | -4 | 3 | 2
CCCCNC(=O)C[C@H]1C[C@@]2(C(=O)OC)C(=C[C@H](C(C)(C)C)O[C@@H]2C)N(CCc2ccc(OC)c(OC)c2)C1=O | . | . | . | . | -4 | . | . | .
COc1ccc(CC(=O)Nc2ccc(-c3csc(C)n3)cc2)cc1 | 100 | -14 | -6 | 24 | -2 | 14 | . | .
Cc1[nH]nc2c1C(c1ccc(Br)cc1)N(Cc1ccccc1)C2=O (stereo unspecified) | . | . | . | . | 0 | . | . | .
O=C1C(=Cc2cccs2)Oc2ccccc21 | . | -1 | . | . | 8.7* | 1 | 1 | 1
Cc1ccc2nc(-c3ccc(N4C(=O)CC(N5CCN(CCO)CC5)C4=O)cc3)sc2c1 (stereo unspecified) | 97 | 33 | -3 | -12 | 8.6* | -33 | 6 | 5
O=C(OCc1cn(Cc2ccc(F)c(F)c2)nn1)N1CCOCC1 | . | . | . | . | -3 | . | . | .
O=C(COC(=O)/C=C/c1ccc(Cl)cc1Cl)NCC1CCCO1 (stereo unspecified) | 114 | -5 | 2 | . | 8.7* | 5 | 2 | 0
CCOC(=O)c1cnc2ccccc2c1NCCO | 100 | 24 | 10 | . | 0 | -20 | . | .
CC(C)(C)OC(=O)N1CCC2CCN(S(C)(=O)=O)CC21 (stereo unspecified) | . | . | . | . | 1 | . | . | .
Cc1[nH]c(=S)[nH]c(=O)c1Cc1ccccc1 | 99 | 19 | -2 | . | 16* | -19 | 0 | 1
COC(=O)[C@]12C[C@H](CC(=O)NCC3CCCCC3)C(=O)N(Cc3ccc4c(c3)OCO4)C1=C[C@H](C(C)C)O[C@@H]2C1CC1 | . | . | . | . | -2 | . | . | .
O=C(NC1CCCCN(Cc2cccc(F)c2)C1=O)c1cccc(C(F)(F)F)c1 (stereo unspecified) | . | . | . | . | -2 | . | . | .
SMILES | Yeast superoxide | SR-BI uptake up | AHR activator | Hep lipid drop | SMARCA2 act | SR-BI HDL uptake | SMARCA2 conf | VP16 Luc act
O=c1cc(-c2ccc(Cl)cc2)[nH]c2ccccc12 | 103 | . | 23 | -9 | . | . | . | .
O=C(/C=C/c1ccccc1Cl)Nc1cccnc1 | 102 | 14 | 52* | 8 | 9.0* | -14 | 8.3* | 7.5*
O=C(CSc1ccsc1[N+](=O)[O-])NCCc1ccc(Cl)cc1 | 113 | 16 | 9 | . | 2 | -16 | . | .
O=C(Nc1nc(-c2ccncc2)cs1)c1ccc(S(=O)(=O)N2CCOCC2)cc1 | 101 | 1 | -2 | . | -4 | -1 | . | .
COc1ccc(C(=O)NC2CC2)cc1OC1CCN(Cc2cc(C)c(C)cc2C)CC1 | 103 | -7 | 5 | -21 | 9.1* | 7 | -1 | 2
Cc1ccc(CN2CC(N3CCC[C@@H]3C)CS2(=O)=O)cc1 (stereo partly specified) | . | . | . | . | -2 | . | . | .
COc1cccc(CSc2nc3ccncc3[nH]2)c1 | 110 | 0 | 28 | 10 | 9.3* | 0 | 6 | 7.0*
COc1cc2c(C#CCCO)c(-c3ccsc3)oc(=O)c2cc1OC | 113 | -34 | 37 | . | 9.3* | 34 | 11* | 2
C=CC(=O)NC1CCCCN(C)C1=O (stereo unspecified) | . | . | . | . | -3 | . | . | .
CC(=O)c1cnc2c(-c3cccc(Br)c3)cnn2c1C | 101 | -15 | 16 | 18 | 3 | 15 | . | .
Cc1ccc(-c2cc(C(=O)NN=Cc3sccc3C)[nH]n2)cc1C | . | . | . | . | -5 | . | . | .
CCCN(CCC)C(=O)C1CCCN(S(=O)(=O)c2ccc3c(c2)oc(=O)n3C)C1 (stereo unspecified) | 99 | 3 | -1 | -7 | 10* | -3 | 2 | 0
CCOc1ccc(N=C(C)C2=C(O)c3ccccc3C2=O)cc1 | 108 | 3 | 3 | -11 | 19* | -3 | 8.5* | 12*
CC(=O)c1ccc(Sc2nnnn2-c2ccccc2)c([N+](=O)[O-])c1 | 101 | 11 | 5 | -1 | 8.6* | -11 | 8 | 2
COc1cccc(C2C(C(=O)OC(C)C)=C(C)Nc3ncnn32)c1 (stereo unspecified) | 98 | 21 | 7 | . | 8.2* | -21 | 1 | 1
CCOc1ccc(S(=O)(=O)c2c(C(=O)c3ccc(C)cc3)cnc3cc4c(cc23)OCCO4)cc1 | 93 | 1 | 3 | -8 | -4 | -1 | . | .
CCOC(=O)c1c(C)oc2c1cc(O)c1ccccc12 | 94 | -19 | 20 | . | 8.1* | 19 | 9.8* | 13*
CC(=O)c1cccc(NC(=S)NC(=O)C(C)C)c1 | 99 | -10 | 4 | . | 8.7* | 10 | -1 | 0
O=C(Nc1nnc(C2CC2)s1)C1COc2ccccc2O1 (stereo unspecified) | 116 | 12 | 0 | -36 | 12* | -12 | 7 | 14*
Cc1cc(C(=O)CSc2ncccn2)c(C)n1Cc1ccco1 | 107 | 1 | 7 | 9 | 9.9* | -1 | 9.9* | 8.5*
OCC1OC(C(N=Nc2ccccc2)=NNc2ccccc2)C(O)C1O (stereo unspecified) | . | . | . | . | -2 | . | . | .
COc1ccc(C(=O)/C=C/Nc2ccc(NC(C)=O)cc2)cc1OC | 95 | -46 | -4 | . | 0 | 46 | . | .
CNc1cccc(-c2ccc(C(=O)N3CCOCC3)cc2)n1 | . | . | . | . | 10* | . | 8 | 0
